In ChEMBL document CHEMBL6083223, “Development of di-arylated 1,2,4-triazole-based derivatives as therapeutic agents against breast cancer: synthesis and biological evaluation” (RSC Med Chem, 2024):
The source made the active and inactive calls. The calls are words filed in the database; no cut-off is given here.

What was measured:
[1] = Half life in mouse liver microsomes; assay type: ADME, Microsome
Summary of the method: (§1)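 Substrate depletion: microsomes (0.5 mg mL⁻¹ protein) in 100 mM PBS pH 7.4, 3.3 mM MgCl₂, 1.2 mM NADPH, preincubated 5 min at 37 °C; compound spiked at 5 μM, sampled at 0, 15 and 30 min. Quenched with cold acetonitrile containing diazepam internal standard, LC-MS/MS; triplicate. Log-linear plot of remaining substrate (0 min = 100%) gives parameters.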

[2] = Intrinsic clearance in dog liver microsomes measured per mg protein; assay type: ADME, Canis lupus familiaris, Microsome; settings: read-out: CLH; summary of the method: as §1
[3] = Metabolic stability of the compound in monkey liver microsomes at 5 uM measured for 30 mins in absence of NADPH by substrate depletion method based LC-MS/MS analysis; assay type: ADME, Macaca mulatta, Microsome; settings: rhesus monkey, 0.5 h
Summary of the method: (§2)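 NADPH-free control incubations: microsomes (0.5 mg mL⁻¹) in 100 mM PBS pH 7.4 with 3.3 mM MgCl₂, no NADPH, 37 °C; compound 5 μM, 0–30 min. Acetonitrile quench with diazepam internal standard, LC-MS/MS; percent remaining versus 0 min, triplicate.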

[4] = tested on: MCF7; assay: Antiproliferative activity against human MCF7 cells assessed as inhibition of cell growth at 10 uM incubated for 48 hrs by MTT assay; assay type: functional
Summary of the method: (§3)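 Single-concentration screen: cells (ATCC; 37 °C, 5% CO₂) seeded at 4 × 10⁴ per well, adhered overnight, then treated 48 h at 10 μM. Medium removed, MTT (2.5 mg mL⁻¹) added for 4 h, formazan dissolved in DMSO, absorbance read at 570 nm; percent inhibition versus untreated cells.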

[5] = tested on: MCF7; assay: Antiproliferative activity against human MCF7 cells assessed as inhibition of cell growth incubated for 48 hrs by MTT assay; assay type: functional, cell-based; settings: MCF7, 48 h
Summary of the method: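 MCF-7 exposed 48 h to 0.625, 1.25, 2.5, 5, 10, 20 and 40 μM. MTT (2.5 mg mL⁻¹) added for 4 h, medium removed, formazan solubilized in DMSO, absorbance at 570 nm; percent growth inhibition calculated and IC50 derived.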

[6] = Half life in rat liver microsomes; assay type: ADME, Microsome; summary of the method: as §1
[7] = tested on: MCF7; assay: Induction of apoptosis in human MCF7 cells assessed as increase in Bax protein expression at 5 to 20 uM incubated for 48 hrs by western blot analysis; assay type: functional, cell-based; settings: dose 5-20 µM
Summary of the method: (§4)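 MCF-7 cells (1 × 10⁶ per 100 mm dish, RPMI 1640 with 10% FBS) treated 48 h at 5, 10, 15 and 20 μM, 37 °C. RIPA lysates, Bradford-quantified, 50 μg per lane on SDS-PAGE, PVDF transfer, 5% BSA/TBST block; probed for cleaved PARP (1:1000) and Bax (1:400), band densitometry.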

[8] = Metabolic stability of the compound in mouse liver microsomes at 5 uM measured for 30 mins in absence of NADPH by substrate depletion method based LC-MS/MS analysis; assay type: ADME, Microsome; settings: 0.5 h; summary of the method: as §2
[9] = tested on: MCF7; assay: Induction of apoptosis in human MCF7 cells assessed as disruption of mitochondrial […] membrane potential by measuring decrease in fluorescence intensity at 5 to 20 uM incubated for 30 mins by Rhodamine123 staining based fluorescence microscopic analysis; assay type: functional, cell-based; settings: dose 5-20 µM
Summary of the method: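 MCF-7 cells treated at 5, 10 and 20 μM; rhodamine 123 (1 μg) added 30 min before the end of treatment, cells rinsed with PBS and examined under a fluorescence microscope for loss of mitochondrial fluorescence.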

[10] = tested on: MDA-MB-231; assay: Antiproliferative activity against human MDA-MB-231 cells assessed as inhibition of cell growth at 10 uM incubated for 48 hrs by MTT assay; assay type: functional; summary of the method: as §3
[11] = tested on: ZR-75-1; assay: Antiproliferative activity against human ZR-75-1 cells assessed as inhibition of cell growth incubated for 48 hrs by MTT assay; assay type: functional, cell-based; settings: ZR-75-1, 48 h
[12] = tested on: MCF7; assay: Increase in reactive oxygen species production in human MCF7 cells treated with higher concentrations by DCFH-DA staining based fluorescence microscopic analysis; assay type: functional, cell-based
[13] = Metabolic stability of the compound in dog liver microsomes at 5 uM measured for 30 mins in absence of NADPH by substrate depletion method based LC-MS/MS analysis; assay type: ADME, Canis lupus familiaris, Microsome; settings: 0.5 h; summary of the method: as §2
[14] = Cytotoxicity against human MCF-10A cells assessed as inhibition of cell growth incubated for 24 hrs by MTT assay; assay type: toxicity, cell-based
Summary of the method: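 Non-tumorigenic MCF-10A breast epithelial cells in 96-well plates (5% CO₂) exposed 24 h to 10, 50 and 100 μM. MTT (2.5 mg mL⁻¹) for 4 h, formazan dissolved in DMSO, absorbance at 570 nm; percent growth inhibition calculated to estimate IC50.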

[15] = Intrinsic clearance in rat liver microsomes measured per mg protein; assay type: ADME, Microsome; settings: read-out: CLH; summary of the method: as §1
[16] = tested on: MCF7; assay: Induction of autophagy in human MCF7 cells assessed as increase in autophagosome production at 5 to 20 uM by acridine orange staining based fluorescence microscopic analysis; assay type: functional, cell-based; settings: dose 5-20 µM
Summary of the method: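 MCF-7 cells treated at 5, 10 and 20 μM, then stained with 200 nM acridine orange for 10 min at 37 °C and imaged by fluorescence microscopy.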

[17] = Half life in monkey liver microsomes; assay type: ADME, Macaca mulatta, Microsome; settings: rhesus monkey; summary of the method: as §1
[18] = Intrinsic clearance in monkey liver microsomes measured per mg protein; assay type: ADME, Macaca mulatta, Microsome; settings: rhesus monkey; summary of the method: as §1
[19] = Intrinsic clearance in human liver microsomes measured per mg protein; assay type: ADME, Microsome; summary of the method: as §1
[20] = Intrinsic clearance in mouse liver microsomes measured per mg protein; assay type: ADME, Microsome; summary of the method: as §1
[21] = tested on: ZR-75-1; assay: Antiproliferative activity against human ZR-75-1 cells assessed as inhibition of cell growth at 10 uM incubated for 48 hrs by MTT assay; assay type: functional; summary of the method: as §3
[22] = tested on: MCF7; assay: Induction of apoptosis in human MCF7 cells assessed as increase in cleaved PARP protein expression at 5 to 20 uM incubated for 48 hrs by western blot analysis; assay type: functional, cell-based; settings: dose 5-20 µM; summary of the method: as §4
[23] = Metabolic stability of the compound in rat liver microsomes at 5 uM measured for 30 mins in absence of NADPH by substrate depletion method based LC-MS/MS analysis; assay type: ADME, Microsome; settings: 0.5 h; summary of the method: as §2
[24] = Metabolic stability of the compound in human liver microsomes at 5 uM measured for 30 mins in absence of NADPH by substrate depletion method based LC-MS/MS analysis; assay type: ADME, Microsome; settings: 0.5 h; summary of the method: as §2
[25] = tested on: MDA-MB-231; assay: Antiproliferative activity against human MDA-MB-231 cells assessed as inhibition of cell growth incubated for 48 hrs by MTT assay; assay type: functional, cell-based; settings: MDA-MB-231, 48 h
[26] = Half life in dog liver microsomes; assay type: ADME, Canis lupus familiaris, Microsome; summary of the method: as §1
[27] = Half life in human liver microsomes; assay type: ADME, Microsome; summary of the method: as §1
[28] = tested on: MDA-MB-231; assay: Antiproliferative activity against human MDA-MB-231 cells assessed as inhibition of cell growth at 1 uM incubated for 48 hrs by MTT assay; assay type: functional
Summary of the method: (§5)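 Positive-control reference measured alongside the single-concentration screen: cells seeded at 4 × 10⁴ per well, adhered overnight, exposed 48 h to doxorubicin at 1 μM. MTT (2.5 mg mL⁻¹) added for 4 h, formazan dissolved in DMSO, absorbance at 570 nm; percent growth inhibition relative to untreated cells.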

[29] = tested on: ZR-75-1; assay: Antiproliferative activity against human ZR-75-1 cells assessed as inhibition of cell growth at 1 uM incubated for 48 hrs by MTT assay; assay type: functional; summary of the method: as §5
[30] = tested on: MCF7; assay: Antiproliferative activity against human MCF7 cells assessed as inhibition of cell growth at 1 uM incubated for 48 hrs by MTT assay; assay type: functional; summary of the method: as §5

COc1ccc(-c2ncn(-c3cc(OC)c(OC)c(OC)c3)n2)cc1F
half-life [1]: 34 min
microsomal CLint [2]: > 53 µL/min/mg
Stability [3]: Stable
inhibition at 10 µM [4]: 51.3%
IC50 [5]: 4.8 µM
half-life [6]: < 30 min
Activity [7]: Active
Stability [8]: Stable
Activity [9]: Active
inhibition at 10 µM [10]: 32.1%
IC50 [11]: 34 µM
Activity [12]: Active
Stability [13]: Stable
IC50 at 24 h [14]: > 100 µM
microsomal CLint [15]: > 86.1 µL/min/mg
Activity [16]: Active
half-life [17]: 60 min
microsomal CLint [18]: 23 µL/min/mg
microsomal CLint [19]: 13 µL/min/mg
microsomal CLint [20]: 41 µL/min/mg
inhibition at 10 µM [21]: 6.41%
Activity [22]: Active
Stability [23]: Stable
Stability [24]: Stable
IC50 [25]: 17 µM
half-life [26]: < 30 min
half-life [27]: > 60 min

COc1cc(-n2cnc(-c3cccc(N)c3)n2)cc(OC)c1OC
inhibition at 10 µM [4]: 57.6%
IC50 [5]: 5.7 µM
inhibition at 10 µM [10]: 22.7%
IC50 [11]: 71 µM
inhibition at 10 µM [21]: 12.1%
IC50 [25]: 21 µM

COc1cc(-n2cnc(-c3cccc(C=O)c3)n2)cc(OC)c1OC
inhibition at 10 µM [4]: 13.4%
inhibition at 10 µM [10]: 22.6%

c1cc2c(cc1-c1ncn(-c3ccc4c(c3)OCO4)n1)OCO2
inhibition at 10 µM [4]: 8.99%
inhibition at 10 µM [10]: 17.1%

COc1cc(-n2cnc(-c3ccc4c(c3)OCO4)n2)cc(OC)c1OC
inhibition at 10 µM [4]: 21.2%
inhibition at 10 µM [10]: 17.9%

COc1ccc(-c2ncn(-c3cc(OC)c(OC)c(OC)c3)n2)cc1OC
inhibition at 10 µM [4]: 28.9%
inhibition at 10 µM [10]: 23.5%

c1ccc2c(-c3ncn(-c4ccc5c(c4)OCO5)n3)cccc2c1
inhibition at 10 µM [4]: 5.71%
inhibition at 10 µM [10]: 15.3%

COc1ccc(-n2cnc(-c3ccc(C(F)(F)F)cc3)n2)cc1OC
inhibition at 10 µM [4]: 21.3%
inhibition at 10 µM [10]: 15.8%

COc1ccc(-n2cnc(-c3ccc(F)c(F)c3)n2)cc1OC
inhibition at 10 µM [4]: 16.1%
inhibition at 10 µM [10]: 7.98%

COc1ccc(-n2cnc(-c3ccc(F)cc3)n2)cc1OC
inhibition at 10 µM [4]: 17.6%
inhibition at 10 µM [10]: 16.8%

COc1ccc(-n2cnc(-c3cccc(C(F)(F)F)c3)n2)cc1OC
inhibition at 10 µM [4]: 18.4%
inhibition at 10 µM [10]: 12.8%

COc1cc(-n2cnc(-c3ccc(F)c(F)c3)n2)cc(OC)c1OC
inhibition at 10 µM [4]: 23.3%
inhibition at 10 µM [10]: 23.4%

COc1cccc(-c2ncn(-c3cc(OC)c(OC)c(OC)c3)n2)c1
inhibition at 10 µM [4]: 16.4%
inhibition at 10 µM [10]: 16.4%

COc1cc(-n2cnc(-c3ccc(F)cc3)n2)cc(OC)c1OC
inhibition at 10 µM [4]: 20.2%
inhibition at 10 µM [10]: 23.1%

COc1cc(-n2cnc(-c3ccc4nc[nH]c4c3)n2)cc(OC)c1OC
inhibition at 10 µM [4]: 58.5%
IC50 [5]: 5.2 µM
inhibition at 10 µM [10]: 31.6%
IC50 [11]: 93 µM
IC50 at 24 h [14]: > 100 µM
inhibition at 10 µM [21]: 21.2%
IC50 [25]: 15 µM

COc1ccc(-c2ncn(-c3ccccc3)n2)cc1
inhibition at 10 µM [4]: 0.853%
inhibition at 10 µM [10]: 0%
inhibition at 10 µM [21]: 0%

COc1cc(-n2cnc(-c3cc(Cl)cc(Cl)c3)n2)cc(OC)c1OC
inhibition at 10 µM [4]: 0%
inhibition at 10 µM [10]: 17.4%

COc1cc(-n2cnc(-c3cccc(O)c3)n2)cc(OC)c1OC
inhibition at 10 µM [4]: 32.8%
inhibition at 10 µM [10]: 10.4%
inhibition at 10 µM [21]: 8.54%

COc1cc(-n2cnc(-c3cccc(C(F)(F)F)c3)n2)cc(OC)c1OC
inhibition at 10 µM [4]: 48.6%
IC50 [5]: 11 µM
inhibition at 10 µM [10]: 5.77%
IC50 [11]: 98 µM
inhibition at 10 µM [21]: 2.39%
IC50 [25]: 94 µM

COc1ccc(-n2cnc(-c3ccc(Cl)cc3)n2)cc1OC
inhibition at 10 µM [4]: 9.2%
inhibition at 10 µM [10]: 0%
inhibition at 10 µM [21]: 0%

COc1cc(-n2cnc(-c3cccc4ccccc34)n2)cc(OC)c1OC
inhibition at 10 µM [4]: 13.4%
inhibition at 10 µM [10]: 22.6%

COc1cccc2c1C(=O)c1c(O)c3c(c(O)c1C2=O)C[C@@](O)(C(=O)CO)C[C@@H]3O[C@H]1C[C@H](N)[C@H](O)[C@H](C)O1 [DOXORUBICIN]
inhibition at 1 µM [28]: 37.9%
IC50 [11]: 1.2 µM
inhibition at 1 µM [29]: 45.5%
inhibition at 1 µM [30]: 45.5%
IC50 [25]: 1.7 µM

COc1ccc(-c2ncn(-c3cc(OC)c(OC)c(OC)c3)n2)cn1
inhibition at 10 µM [4]: 35.9%
inhibition at 10 µM [10]: 5.25%
inhibition at 10 µM [21]: 4.95%
